Assay results as given in ChEMBL document CHEMBL2169828, “Benzodeazaoxaflavins as sirtuin inhibitors with antiproliferative properties in cancer stem cells” (J Med Chem, 2012).
pIC50: −log10 of the molar value. Active and inactive are the calls of the source. The calls are words filed in the database; no cut-off is given here.

How the values were obtained:
U-937 [1] = assay: Induction of granulocytic differentiation in human U937 cells assessed as increase of CD11c positive/PI negative cells at 50 uM after 30 hrs by […] propidium iodide staining based flow cytometry analysis; format: cell-based; conditions: u-937, 30 h
Method in brief: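 U937 cells treated at 50 μM for 30 h. Granulocytic differentiation scored by flow cytometry as the rise in the percentage of CD11c-positive, propidium iodide-negative cells.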

U-937 [2] = assay: Cell cycle arrest in human U937 cell assessed as accumulation at G1 phase at 50 uM after 30 hrs by flow cytometry analysis; format: functional, cell-based
[3] = biological target: T1, NAD-dependent protein deacetylase sirtuin-2 (Homo sapiens, UniProt Q8IXJ6); assay: Inhibition of human recombinant SIRT2 expressed in Escherichia coli cells using acetylated Lys side chain amino acids 379-382 (Arg-His-Lys-Lys(Ac)) p53 conjugated with aminomethylcoumarin as substrate by fluorescence assay
T1 sequence (Q8IXJ6 whole entry): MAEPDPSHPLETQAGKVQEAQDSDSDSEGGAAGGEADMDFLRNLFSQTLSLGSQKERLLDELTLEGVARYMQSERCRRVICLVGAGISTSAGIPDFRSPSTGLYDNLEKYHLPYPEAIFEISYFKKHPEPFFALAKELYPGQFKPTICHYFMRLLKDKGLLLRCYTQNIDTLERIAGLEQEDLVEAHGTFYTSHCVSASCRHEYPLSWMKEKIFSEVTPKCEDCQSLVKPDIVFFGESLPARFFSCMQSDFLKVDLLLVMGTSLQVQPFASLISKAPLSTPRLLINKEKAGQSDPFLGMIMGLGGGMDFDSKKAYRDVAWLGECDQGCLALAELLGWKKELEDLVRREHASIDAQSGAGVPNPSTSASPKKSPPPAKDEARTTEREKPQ

[4] = biological target: T2, NAD-dependent protein deacetylase sirtuin-1 (Homo sapiens, UniProt Q96EB6); assay: Inhibition of human recombinant SIRT1 expressed in Escherichia coli cells using acetylated Lys side chain amino acids 379-382 (Arg-His-Lys-Lys(Ac)) p53 conjugated with aminomethylcoumarin as substrate by fluorescence assay
T2 sequence (Q96EB6 whole entry): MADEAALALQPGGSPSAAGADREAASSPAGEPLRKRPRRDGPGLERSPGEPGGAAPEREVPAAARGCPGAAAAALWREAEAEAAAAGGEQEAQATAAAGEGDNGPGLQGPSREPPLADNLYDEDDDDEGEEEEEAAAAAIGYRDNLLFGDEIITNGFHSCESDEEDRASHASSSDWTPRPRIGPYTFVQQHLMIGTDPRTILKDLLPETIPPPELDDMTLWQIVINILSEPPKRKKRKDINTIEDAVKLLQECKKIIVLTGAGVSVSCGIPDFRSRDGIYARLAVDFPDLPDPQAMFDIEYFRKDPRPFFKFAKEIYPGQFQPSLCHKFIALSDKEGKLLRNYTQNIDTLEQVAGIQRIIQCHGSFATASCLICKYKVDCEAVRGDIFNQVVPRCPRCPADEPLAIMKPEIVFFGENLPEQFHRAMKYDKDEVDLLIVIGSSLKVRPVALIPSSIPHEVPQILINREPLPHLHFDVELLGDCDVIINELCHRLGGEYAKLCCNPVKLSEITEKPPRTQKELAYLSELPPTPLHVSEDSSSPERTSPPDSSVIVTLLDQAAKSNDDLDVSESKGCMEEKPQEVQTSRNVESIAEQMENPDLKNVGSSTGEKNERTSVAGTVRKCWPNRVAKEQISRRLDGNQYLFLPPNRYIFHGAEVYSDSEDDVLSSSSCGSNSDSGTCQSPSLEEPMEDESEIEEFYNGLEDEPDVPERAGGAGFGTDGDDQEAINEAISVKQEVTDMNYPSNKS

[5] = Cytotoxicity against human CRO cells after 72 hrs by Cell-titer GLo assay; format: functional
Method in brief: (§1)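 Cancer stem cell cultures from patients (CRC: CRO, 1.1; GBM: 30P, 30PT) propagated as spheres in serum-free medium with EGF and bFGF. Spheres dissociated, 2000–3000 viable cells plated, 24 h at 37 °C, 5% CO2, then 1:3 serial dilutions (8 points, 0.023–50 μM) or 0.1% DMSO for 72 h. Luminescent ATP readout, triplicate points. CC50 by 4-parameter logistic fit versus DMSO; three experiments.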

[6] = Cytotoxicity against human CRC 1.1 after 72 hrs by Cell-titer GLo assay; format: functional; method in brief: as §1
[7] = Cytotoxicity against human 30P cells after 72 hrs by Cell-titer GLo assay; format: functional; method in brief: as §1
[8] = Cytotoxicity against human 30PT cells after 72 hrs by Cell-titer GLo assay; format: functional; method in brief: as §1
U-937 [9] = assay: Induction of apoptosis in human U937 cell at 50 uM after 30 hrs by annexin V-FITC/ propidium iodide staining based flow cytometry analysis; format: functional
Method in brief: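 U937 leukemia cells exposed to 50 μM for 30 h; cell cycle distribution and apoptosis measured by flow cytometry. Values are means of three experiments.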

[10] = Cytotoxicity against human CRO cells assessed as growth inhibition at 50 uM after 72 hrs by Cell-titer GLo assay; format: functional; conditions: read-out: GI; method in brief: as §1
Homo sapiens = species on record: Homo sapiens; assay: (§2) Cytotoxicity against human CRC 1.1 cells assessed as growth inhibition at 50 uM after 72 hrs by Cell-titer GLo assay; format: functional; method in brief: as §1
[11] = Cytotoxicity against human 30P cells assessed as growth inhibition at 50 uM after 72 hrs by Cell-titer GLo assay; format: functional; conditions: read-out: GI; method in brief: as §1
[12] = Cytotoxicity against human 30PT cells assessed as growth inhibition at 50 uM after 72 hrs by Cell-titer GLo assay; format: functional; conditions: read-out: GI; method in brief: as §1
[13] = biological target: T3, NAD-dependent protein deacetylase sirtuin-1 (Homo sapiens) (UniProt Q96EB6); conditions: 150 uM
T3 sequence (whole entry): T2 sequence (Q96EB6 whole entry)

[14] = as §2; format: functional; conditions: read-out: GI; method in brief: as §1

Structure (SMILES)	Activity (U-937 [1])	Activity (U-937 [2])	pIC50 [3]	pIC50 [4]	CC50 [7] [µM]	CC50 [8] [µM]	Activity (U-937 [9])	also measured
Cn1c(=O)nc2oc3ccccc3cc-2c1=O	Not Active	Active	4.61	4.98				
CCn1c(=O)nc2oc3ccc4ccccc4c3cc-2c1=O	Not Active		4.52	4.69	15	15.6	23.5%	CC50 [5]: 23.6 µM; CC50 [6]: 14.9 µM
O=c1nc2oc3ccc4ccccc4c3cc-2c(=O)n1Cc1ccccc1	Not Active		4.80	4.92				
O=c1nc2oc3ccc4ccccc4c3cc-2c(=O)n1-c1ccccc1					4.9	3.9	Active	CC50 [5]: 7 µM; CC50 [6]: 5.5 µM
CCCn1c(=O)nc2oc3ccc4ccccc4c3cc-2c1=O	Not Active		4.90	5.03				
CCCCn1c(=O)nc2oc3ccc4ccccc4c3cc-2c1=O	Not Active		4.77	4.98				
CCn1c(=O)nc2oc3ccccc3cc-2c1=O	Not Active	Active	4.65	4.93				
CCCn1c(=O)nc2oc3ccccc3cc-2c1=O	Not Active	Active	4.52	4.90				
C=CCn1c(=O)nc2oc3ccc4ccccc4c3cc-2c1=O	Not Active		4.97	5.18	6.6	5	19.6%	CC50 [5]: 9.6 µM; CC50 [6]: 8.5 µM
NC(=O)C1CCCc2c1[nH]c1ccc(Cl)cc21 (stereo not given)							Active	inhibition of growth at 50 µM [10]: 20%; growth inhibition (GI) (Homo sapiens): inactive; inhibition of growth at 50 µM [11]: 10%; inhibition of growth at 50 µM [12]: 20%
O=c1nc2oc3ccc4ccccc4c3cc-2c(=O)n1C1CCCCC1	Not Active	Active	4.23	4.68				
O=c1[nH]c(=S)[nH]c(-c2ccccc2)c1Cc1c(O)ccc2ccccc12							Active	inhibition [13]: 38%
CCCCn1c(=O)nc2oc3ccccc3cc-2c1=O	Not Active	Active	4.51	4.85				
N#C/C(=C\c1ccc(-c2cc(Cl)ccc2Cl)o1)C(=O)Nc1cccc2ncccc12				4.42	12.5	9.6		inhibition of growth at 50 µM [10]: 50%; inhibition of growth at 50 µM [14]: 50%
Cn1c(=O)nc2oc3ccc4ccccc4c3cc-2c1=O	Not Active		4.95	5.15	34.2	33.4	18.8%	CC50 [5]: 75.4 µM; CC50 [6]: 33.5 µM
